From PubChem BioAssay come the findings set out here.

Assay [1] in a line: RPL19A-GFP modulators, yeast TOR pathway, confirmation, cell-based, S. cerevisiae, flow cytometry, cherry picks, mother/daughter gates (AID 2270;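 active = GFP response below 50% of the DMSO control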). Conditions: S. cerevisiae RPL19A-GFP strain, 3 h, at 10 µM, stronger effect = lower value, 100 = same GFP as DMSO wells. On the technique in general: In flow cytometry, cells or beads pass a laser one at a time.
The nature of assay [2]: LAP4-GFP expression modulators in yeast, confirmation, cell-based, cherry picks, flow cytometry, mother/daughter gates (AID 2271;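 active = GFP response above 150% of the DMSO control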;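 also: ratio of sample to DMSO plate mean so 100% equals DMSO level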). Conditions: S. cerevisiae LAP4-GFP strain, 3 h, at 10 µM, stronger effect = higher value, 100 means same as DMSO control. The method, boiled down:
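Material – Alexa Fluor 633-labelled Saccharomyces cerevisiae GFP-fusion strain, single-plex · Incubation – compound exposure 3 h at 30 °C, end-over-end rotation · Measured by – GFP by flow cytometry · Measure – median GFP fluorescence as percent of plate-mean DMSO wells · Control set – positive rapamycin (400 ng/mL), negative DMSO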

Assay [3] in a line: modulators of MEP2-GFP levels in yeast, confirmation, S. cerevisiae, flow cytometry GFP, cherry picks (AID 2272;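 active = GFP response above 150% of the DMSO control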;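 also: ratio of well signal to plate DMSO mean so 100% equals DMSO level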). As to conditions: S. cerevisiae MEP2-GFP strain, 3 h, at 10 µM, stronger effect = higher value.
Assay [4] in a line: AGP1-GFP expression modulators, hit retest, confirmation, cell-based, flow cytometry, S. cerevisiae, cherry picks (AID 2273).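 Also: median GFP channel fluorescence over the whole cell population gate.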 Conditions: S. cerevisiae AGP1-GFP strain, 3 h, at 10 µM.
Assay [5] is described as follows: modulators of CIT2-GFP expression in yeast, confirmation, S. cerevisiae, GFP fusion, cherry picks, mother/daughter gates (AID 2274). Conditions: S. cerevisiae CIT2-GFP strain, flow cytometry, 3 h, at 10 µM, stronger effect = higher value.
The mark [6] stands for this setting: measured here: daughter cell gate.
[7] abbreviates: measured here: mother cell gate.
The mark [8] stands for this setting: measured here: daughter cell gate response.
Where [9] appears, read: measured here: mother cell gate response.

Active and inactive are the calls of the source.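 The calls were made as follows, unless noted: active = GFP response above 150% of the DMSO level; inconclusive = fewer than 70 events counted for a yeast strain; inactive = the rest.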

Regarding `COc1cc(CCN2C(=O)c3cccc4cccc(c34)C2=O)c(S(=O)(=O)NCCCO)cc1OC`, the GFP response vs DMSO is 99.1% (inactive) in assay [1], 98.5% in assay [1] (setting [6]), 99.7% in assay [1] (setting [7]) and 99.5% (inactive) in assay [3]. The GFP response relative to DMSO was 95.3% (inactive) in assay [2], 96.5% in assay [2] (setting [8]) and 94.6% in assay [2] (setting [9]). The GFP response, % of DMSO was 93.6% (inactive) in assay [4], 95% (inactive) in assay [5], 96.4% in assay [5] (setting [6]) and 93.3% in assay [5] (setting [7]).

Consider `O=C(CN1CCN(Cc2ccccc2Cl)C1=O)NC1CCCCCCC1`, for which the GFP response vs DMSO in assay [1] was 98.2% (inactive); in assay [1] (setting [6]), 98.6%; in assay [1] (setting [7]), 99.7%; in assay [3], 100% (inactive). The GFP response relative to DMSO is 96.7% (inactive) in assay [2], 97.6% in assay [2] (setting [8]) and 95.1% in assay [2] (setting [9]). Also, the GFP response, % of DMSO in assay [4] is 99.7% (inactive); in assay [5], 107% (inactive); in assay [5] (setting [6]), 106%; in assay [5] (setting [7]) it was 104%.

In the case of `CCOC(=O)COc1c(Cl)cc(/C=C2\N=C(C)OC2=O)cc1OC`, the GFP response vs DMSO in assay [1] is 105% (inactive); in assay [1] (setting [6]), 105%; in assay [1] (setting [7]) it was 103%; in assay [3], 104% (inactive). Moreover, the GFP response relative to DMSO in assay [2] is 109% (inactive); in assay [2] (setting [8]), 108%; in assay [2] (setting [9]), 113%. Also, the GFP response, % of DMSO in assay [4] was 98.9% (inactive); in assay [5], 103% (inactive); in assay [5] (setting [6]), 105%; in assay [5] (setting [7]), 99.8%.

As for `CC(=O)Nc1cccc(Oc2ccc(-c3noc(C)n3)cc2)c1`, the GFP response vs DMSO was 95.8% (inactive) in assay [1], 93.4% in assay [1] (setting [6]), 96.3% in assay [1] (setting [7]) and 107% (inactive) in assay [3]. The GFP response relative to DMSO in assay [2] is 101% (inactive); in assay [2] (setting [8]) it was 99.1%; in assay [2] (setting [9]), 102%. The GFP response, % of DMSO in assay [4] is 93.6% (inactive); in assay [5], 97.3% (inactive); in assay [5] (setting [6]), 95.6%; in assay [5] (setting [7]), 96.8%.

For the compound `COC(=O)c1cc(NC(=O)c2c(Cl)nc3sccn23)cc(C(=O)OC)c1`, the GFP response vs DMSO is 97% (inactive) in assay [1], 98.6% in assay [1] (setting [6]), 96.9% in assay [1] (setting [7]) and 102% (inactive) in assay [3]. The GFP response relative to DMSO was 92.8% (inactive) in assay [2], 92.8% in assay [2] (setting [8]) and 92.9% in assay [2] (setting [9]). In addition, the GFP response, % of DMSO is 90% (inactive) in assay [4], 99.7% (inactive) in assay [5], 101% in assay [5] (setting [6]) and 99.7% in assay [5] (setting [7]).

Turning to `COc1ccc(-c2csc(NC(=O)c3ccco3)n2)cc1`, the GFP response vs DMSO is 98.4% (inactive) in assay [1], 96.7% in assay [1] (setting [6]), 97.8% in assay [1] (setting [7]) and 104% (inactive) in assay [3]. Moreover, the GFP response relative to DMSO in assay [2] was 109% (inactive); in assay [2] (setting [8]), 102%; in assay [2] (setting [9]), 109%. Also, the GFP response, % of DMSO in assay [4] is 91.9% (inactive); in assay [5], 99.3% (inactive); in assay [5] (setting [6]) it was 100%; in assay [5] (setting [7]) it was 96.8%.

Take `CCOc1ccccc1N1CCN(C(=O)c2ccccc2)CC1`: the GFP response vs DMSO in assay [1] was 97.6% (inactive); in assay [1] (setting [6]), 98.5%; in assay [1] (setting [7]) it was 98.8%; in assay [3], 102% (inactive). Also, the GFP response relative to DMSO in assay [2] was 101% (inactive); in assay [2] (setting [8]), 101%; in assay [2] (setting [9]), 103%. Also, the GFP response, % of DMSO in assay [4] was 101% (inactive); in assay [5], 101% (inactive); in assay [5] (setting [6]), 100%; in assay [5] (setting [7]), 99.1%.

As to `CC1(C)CC(=O)C2=C(C1)OC1=C(C(=O)CC(C)(C)C1)C2c1ccc(O)cc1O`, the GFP response vs DMSO was 104% (inactive) in assay [1], 105% in assay [1] (setting [6]), 99.8% in assay [1] (setting [7]) and 97.8% (inactive) in assay [3]. Moreover, the GFP response relative to DMSO was 143% (inactive) in assay [2], 139% in assay [2] (setting [8]) and 143% in assay [2] (setting [9]). In addition, the GFP response, % of DMSO in assay [4] was 96.3% (inactive); in assay [5], 95.2% (inactive); in assay [5] (setting [6]) it was 103%; in assay [5] (setting [7]) it was 89.1%.

Take `CC1=NNC(=O)/C1=C\c1cn(-c2ccccc2)nc1-c1ccc(Cl)cc1`: the GFP response vs DMSO is 97.6% (inactive) in assay [1], 98.3% in assay [1] (setting [6]), 98.5% in assay [1] (setting [7]) and 101% (inactive) in assay [3]. For the same compound, the GFP response relative to DMSO in assay [2] was 107% (inactive); in assay [2] (setting [8]), 101%; in assay [2] (setting [9]) it was 114%. The GFP response, % of DMSO in assay [4] was 105% (inactive); in assay [5], 97.2% (inactive); in assay [5] (setting [6]), 96.8%; in assay [5] (setting [7]), 95.7%.

For `NC(=O)c1ccccc1OCC(=O)c1ccc(Cl)cc1`, the GFP response vs DMSO is 100% (inactive) in assay [1], 101% in assay [1] (setting [6]), 99% in assay [1] (setting [7]) and 99.3% (inactive) in assay [3]. The GFP response relative to DMSO is 96.5% (inactive) in assay [2], 96% in assay [2] (setting [8]) and 97.4% in assay [2] (setting [9]). Besides, the GFP response, % of DMSO is 102% (inactive) in assay [4], 100% (inactive) in assay [5], 97.6% in assay [5] (setting [6]) and 100% in assay [5] (setting [7]).

Regarding `Cc1ccc2c(c1)c(/C=C/c1cc[n+](C)cc1)c(C)n2C`, the GFP response vs DMSO in assay [1] was 107% (inactive); in assay [1] (setting [6]), 109%; in assay [1] (setting [7]), 108%; in assay [3] it was 226% (active). Moreover, the GFP response relative to DMSO was 178% (active) in assay [2], 194% in assay [2] (setting [8]) and 173% in assay [2] (setting [9]). Further, the GFP response, % of DMSO is 114% (inactive) in assay [4], 184% (active) in assay [5], 191% in assay [5] (setting [6]) and 177% in assay [5] (setting [7]).

In the case of `CC1CCCCN1S(=O)(=O)c1ccc(C(=O)Nc2nnc(-c3ccccc3Cl)o2)cc1` (stereo unspecified), the GFP response vs DMSO is 97.8% (inactive) in assay [1], 97.9% in assay [1] (setting [6]), 98.4% in assay [1] (setting [7]) and 102% (inactive) in assay [3]. For the same compound, the GFP response relative to DMSO is 94.1% (inactive) in assay [2], 94.4% in assay [2] (setting [8]) and 91.9% in assay [2] (setting [9]). The GFP response, % of DMSO in assay [4] is 98.3% (inactive); in assay [5], 99.7% (inactive); in assay [5] (setting [6]), 101%; in assay [5] (setting [7]), 98.5%.

On to `COc1cc(/C=C/c2ccc3c(Br)cc(Br)c(O)c3n2)ccc1O`, for which the GFP response vs DMSO in assay [1] is 101% (inactive); in assay [1] (setting [6]) it was 107%; in assay [1] (setting [7]), 102%; in assay [3], 108% (inactive). The GFP response relative to DMSO was 107% (inactive) in assay [2], 106% in assay [2] (setting [8]) and 108% in assay [2] (setting [9]). In addition, the GFP response, % of DMSO is 98.6% (inactive) in assay [4], 99.7% (inactive) in assay [5], 105% in assay [5] (setting [6]) and 89.8% in assay [5] (setting [7]).

As for `COc1ccc2c(c1)C=Cc1ccccc1O2`, the GFP response vs DMSO is 98.4% (inactive) in assay [1], 97.6% in assay [1] (setting [6]), 99.5% in assay [1] (setting [7]) and 98.3% (inactive) in assay [3]. The GFP response relative to DMSO was 99.2% (inactive) in assay [2], 99.2% in assay [2] (setting [8]) and 99.3% in assay [2] (setting [9]). In addition, the GFP response, % of DMSO in assay [4] was 95.6% (inactive); in assay [5], 104% (inactive); in assay [5] (setting [6]), 106%; in assay [5] (setting [7]), 102%.

With `COC(=O)C1=C(C)NC(C)=C(C(=O)OC)C1c1ccc(OC(=O)c2oc3ccccc3c2C)c(OC)c1`, the GFP response vs DMSO was 98.8% (inactive) in assay [1], 98.1% in assay [1] (setting [6]), 98.8% in assay [1] (setting [7]) and 98.8% (inactive) in assay [3]. For the same compound, the results for the GFP response relative to DMSO in assay [2], in assay [2] (setting [8]) and in assay [2] (setting [9]) were 90% (inactive), 90.4% and 89.9%, respectively. Moreover, the GFP response, % of DMSO in assay [4] was 103% (inactive); in assay [5] it was 103% (inactive); in assay [5] (setting [6]), 102%; in assay [5] (setting [7]), 104%.

Regarding `COC(=O)c1ccccc1Sc1ncnc2onc(C)c12`, the GFP response vs DMSO is 101% (inactive) in assay [1], 100% in assay [1] (setting [6]), 101% in assay [1] (setting [7]) and 120% (inactive) in assay [3]. In addition, the GFP response relative to DMSO in assay [2] was 111% (inactive); in assay [2] (setting [8]), 106%; in assay [2] (setting [9]), 112%. The GFP response, % of DMSO is 93.2% (inactive) in assay [4], 108% (inactive) in assay [5], 106% in assay [5] (setting [6]) and 107% in assay [5] (setting [7]).
